Compound activity from PubChem.
Most compounds without a hit are left out; they make up all but 2.1% or so of the library.
RanGTP-Impb inh: disruptors of Ran-importin-beta complex formation – biochemical, FRET, CFP-Ran, YFP-importin-beta, homogeneous, primary screen. cell-free CFP-Ran/YFP-importin-beta FRET ratio. hit rate 1.1% among 300,000. inhibition, % (no concentration beside the values);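 active = more than half of the replicate wells show a fall in the fluorescence ratio signal beyond about 16%, limit read from the data, passing the limit was not always enough; inconclusive = exactly half of the replicate wells pass the set limit; inactive = fewer than half of replicates pass the limit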
Hck Nef HTS: human Hck-Nef kinase inhibition; inhibition, % at 20 µM; Recombinant Hck-YEEI plus Nef, Z-Lyte FRET kinase assay; hit rate 0.68% among 220,000;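 active = Hck-Nef kinase inhibition above about 50%, limit read from the data; inactive = inhibition below that limit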
Tb hexokinase: T. brucei hexokinase 1 inhibition; hit rate 0.11% among 220,000; recombinant TbHK1, G6PDH-coupled NADH A340; inhibition, % at 10 µM;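 active = inhibition of 50% or more in the single-dose primary screen; inactive = inhibition below 50%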
Runt-CBFb FRET: inhibitors of human RUNX1 Runt domain binding to CBFb. hit rate 0.46% among 220,000. AID 1496. Q01196+Q13951. inhibition, % at 20 µM. Cerulean-Runt/Venus-CBFb FRET ratio 530/480, 1 h;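 active = inhibition over about 50% at 20 µM in the single-dose screen, limit read from the data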
Target sequence (Q01196 whole entry, looked up, the tested form may be a part): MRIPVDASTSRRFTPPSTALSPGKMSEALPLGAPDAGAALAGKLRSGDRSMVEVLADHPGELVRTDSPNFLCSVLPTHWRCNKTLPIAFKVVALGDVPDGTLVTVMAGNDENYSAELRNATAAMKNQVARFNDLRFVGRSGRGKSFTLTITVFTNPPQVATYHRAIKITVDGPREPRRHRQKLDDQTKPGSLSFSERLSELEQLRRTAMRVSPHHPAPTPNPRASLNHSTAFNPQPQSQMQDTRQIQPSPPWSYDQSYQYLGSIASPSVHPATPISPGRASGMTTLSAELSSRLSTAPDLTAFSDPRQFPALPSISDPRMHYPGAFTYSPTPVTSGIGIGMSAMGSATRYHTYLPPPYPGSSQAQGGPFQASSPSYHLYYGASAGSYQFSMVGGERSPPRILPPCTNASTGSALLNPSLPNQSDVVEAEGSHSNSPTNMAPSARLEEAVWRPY
Target sequence (Q13951 whole entry, looked up, the tested form may be a part): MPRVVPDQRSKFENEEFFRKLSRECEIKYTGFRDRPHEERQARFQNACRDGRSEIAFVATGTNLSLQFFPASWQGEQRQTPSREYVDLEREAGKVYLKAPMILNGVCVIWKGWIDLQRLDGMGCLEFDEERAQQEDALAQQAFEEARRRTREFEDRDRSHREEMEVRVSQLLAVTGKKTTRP
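Schedule: protein complex preformed 1 h, compound exposure 1 h, room temperature, dark; test system: Cerulean-labeled Runt domain protein; amount: 100 nM per protein; buffer or medium: Tris 50 mM pH 7.5, KCl, K2SO4, 0.01% BSA; read-out: loss of energy transfer signal; detection: FRET fluorescence; controls: 5 µM unlabeled CBFb as full-inhibition high control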
Runt-SMMHC FRET: Runt domain-CBFb-SMMHC interaction inhibition; Cerulean-Runt/Venus-CBFb-SMMHC FRET ratio 530/480, 1 h; Q01196+Q13951; inhibition, % at 20 µM; hit rate 0.74% among 220,000; AID 1434;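 active = mean inhibition across duplicate retests at 20 µM reaching about 50%, limit read from the data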;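 also: inhibitors lower the FRET ratio by blocking Runt binding to CBFb-SMMHC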
p97 ATPase inh: human p97 ATPase inhibition; P55072; hit rate 0.42% among 220,000; recombinant p97 ATPase, Kinase-Glo ATP luminescence, 3 h; inhibition, % at 8 µM; in the data active = inhibition above about 15%
Hck Nef conf: Hck-Nef kinase inhibition, confirmation | shares compounds with Hck Nef HTS | hit rate 28% among 1,300 | Recombinant Hck-YEEI:Nef, Z-Lyte FRET kinase assay | calls only at 10 µM;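 active = average inhibition of at least 50%, with Z-scores no higher than 3 in both the phospho-tyrosine peptide and fluorescence counterscreens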
Numbers stand for hits.

For COc1ccc2oc(C(=O)OCC(=O)N3CCN(S(=O)(=O)c4ccc(C)cc4)CC3)c(C)c2c1 the results were RanGTP-Impb inh inactive.
Screening Cc1ccc(Nc2nnc(SCC(=O)c3ccc(O)cc3O)s2)cc1 returned RanGTP-Impb inh inactive.
For CS(=O)(=O)N(CC(=O)N/N=C/c1ccc(OCC(=O)N2CCOCC2)cc1)c1ccccc1Cl the results were RanGTP-Impb inh inactive, Hck Nef HTS 128.9, Tb hexokinase inactive, Runt-CBFb FRET inactive, Runt-SMMHC FRET inactive, p97 ATPase inh inactive and Hck Nef conf inactive.
Screening CCCCn1c(N(CCOC(C)=O)C(C)=O)nc2ccccc21 returned RanGTP-Impb inh inactive, Hck Nef HTS inactive, Tb hexokinase inactive and p97 ATPase inh inactive.
Screening Cc1ccc(C)c(S(=O)(=O)N2CCCOC2CNC(=O)C(=O)NC2CCCC2)c1 (stereo unspecified) returned RanGTP-Impb inh inactive.
For N#Cc1ccc(CSc2nnc(NC(=O)c3ccc(=O)[nH]c3)s2)cc1 the results were RanGTP-Impb inh inconclusive, Hck Nef HTS inactive, Tb hexokinase inactive, Runt-CBFb FRET inactive, Runt-SMMHC FRET inactive and p97 ATPase inh inactive.
Cc1cn(-c2cc(C(=O)Nc3ccc(C)c(NC(=O)C(=O)c4c[nH]c5ccccc45)c3)cc(C(F)(F)F)c2)cn1 was read as RanGTP-Impb inh inactive, Hck Nef HTS 55, Tb hexokinase inactive, Runt-CBFb FRET inactive, Runt-SMMHC FRET inactive and Hck Nef conf inactive.
For N#C/C(=C\c1ccc(-c2cccc([N+](=O)[O-])c2)o1)C(=O)Nc1nc(-c2cccs2)cs1 the results were RanGTP-Impb inh inactive, Hck Nef HTS 75, Tb hexokinase inactive, Runt-CBFb FRET inactive, Runt-SMMHC FRET inactive, p97 ATPase inh inactive and Hck Nef conf active.
`Cc1ccccc1CN1C2=NCCN2c2ccccc21` gave RanGTP-Impb inh inactive, Hck Nef HTS inactive, Tb hexokinase inactive, Runt-CBFb FRET inactive, Runt-SMMHC FRET inactive and p97 ATPase inh inactive.
For CCN(CC)c1ccc(/C=C(\C#N)c2nc(-c3cccs3)c(NC(C)=O)s2)cc1 the results were Hck Nef HTS inactive, Tb hexokinase inactive, Runt-CBFb FRET inactive, Runt-SMMHC FRET inactive and p97 ATPase inh inactive.
Screening Cc1ccc(-n2c(=O)cc(N3CCc4ccccc4C3)[nH]c2=O)cc1 returned RanGTP-Impb inh 40.1, Hck Nef HTS inactive, Tb hexokinase inactive, Runt-CBFb FRET inactive, Runt-SMMHC FRET inactive and p97 ATPase inh inactive.
CNC(=O)c1c(NC(=O)c2ccco2)sc2c1CCC2 was read as RanGTP-Impb inh inactive.
CCN1C(=O)/C(=C\c2ccc(-c3ccc([N+](=O)[O-])cc3OC)o2)SC1=Nc1cccc(C(=O)O)c1 was read as RanGTP-Impb inh inactive, Hck Nef HTS 70, Tb hexokinase inactive, Runt-CBFb FRET inactive, Runt-SMMHC FRET inactive, p97 ATPase inh inactive and Hck Nef conf inactive.
For CCN(CC)CCN1C(=O)C(=O)/C(=C(/O)c2ccc(S(=O)(=O)N3CCOCC3)cc2)C1c1ccccc1 (stereo unspecified) the results were RanGTP-Impb inh inactive.
Screening Nc1nc(N)c(N=Nc2ccc(Cl)cc2)c(=O)[nH]1 returned RanGTP-Impb inh inactive, Hck Nef HTS inactive, Tb hexokinase inactive, Runt-CBFb FRET inactive, Runt-SMMHC FRET inactive and p97 ATPase inh inactive.
Screening Clc1ccc(/C=N/Nc2ncnc3nc[nH]c23)cc1 returned RanGTP-Impb inh inactive, Hck Nef HTS 84, Tb hexokinase inactive, Runt-CBFb FRET inactive, Runt-SMMHC FRET inactive, p97 ATPase inh inactive and Hck Nef conf active.
For Cc1ccc(CNC(=O)CCC(=O)n2ncc3cc(C)ccc32)cc1 the results were RanGTP-Impb inh inactive.
`Cc1onc(-c2ccccc2)c1C(=O)/C=C/N(C)C` gave RanGTP-Impb inh 16.9, Hck Nef HTS inactive, Tb hexokinase inactive, Runt-CBFb FRET inactive, Runt-SMMHC FRET inactive and p97 ATPase inh inactive.
Screening CCOP(=O)(O)c1ccccc1OCCOCCOc1ccccc1P(=O)(O)OCC returned RanGTP-Impb inh inactive, Hck Nef HTS 94.4, Tb hexokinase inactive, Runt-CBFb FRET inactive, Runt-SMMHC FRET inactive, p97 ATPase inh inactive and Hck Nef conf inactive.
